ChEMBL document CHEMBL1149738, “New cytotoxic scalarane sesterterpenes from the Dictyoceratid sponge Strepsichordaia lendenfeldi” (J Nat Prod, 1992)
Converted amounts (≈) assume the structure as drawn. The source made the active and inactive calls. No cut-off for these calls is given here.

Columns and labels:
Bacillus subtilis = assay: Antimicrobial activity against Bacillus subtilis; assay type: functional, organism-based
A549 = assay: Cytotoxicity against human A549 cells; assay type: functional, cell-based
Procedure, shortened: (§1)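 Cultured tumour and normal cell lines: P-388 (lymphoid neoplasm, DBA/2 mouse), A-549 (human lung carcinoma), HT-29 (human colon carcinoma) and CV-1 (monkey kidney fibroblast). Potency was expressed as approximate IC50 values in μg/ml.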

P388 = assay: Cytotoxicity against DBA/2 mouse P388 cells; assay type: functional, cell-based; settings: DBA/2, P388; procedure, shortened: as §1
[1] = Cytotoxicity against african green monkey CV1 cells; assay type: cell-based; settings: chlorocebus aethiops, cv-1; procedure, shortened: as §1
HT-29 = assay: Cytotoxicity against human HT-29 cells; assay type: functional, cell-based; procedure, shortened: as §1
Staphylococcus aureus = assay: Antimicrobial activity against Staphylococcus aureus; assay type: functional, organism-based

Row | SMILES | Activity (Bacillus subtilis) | IC50 (A549) | IC50 (P388) | Activity [1] | Activity (HT-29) | Activity (Staphylococcus aureus)
1 | CCC(=O)OC(CC)CC(=O)O[C@H]1C[C@@H]2[C@@]3(C)CCC[C@](C)(CC)[C@@H]3CC[C@@]2(C)[C@@H]2CC=C(C(C)=O)[C@H](C=O)[C@@]12C (stereo partly drawn) | Active | 0.21 µg/mL (≈ 0.368 µM) | < 0.12 µg/mL |  |  | 
2 | CC[C@@]1(C)CCC[C@]2(C)[C@H]3C[C@H](OC(=O)CC(C)OC(C)=O)[C@]4(C)[C@@H](C=O)C(C(C)=O)=CC[C@H]4[C@]3(C)CC[C@@H]12 (stereo partly drawn) |  | 0.2 µg/mL (≈ 0.368 µM) | 0.2 µg/mL (≈ 0.368 µM) | Active | Active | 
3 | CC[C@@]1(C)CCC[C@]2(C)[C@H]3C[C@H](OC(C)=O)[C@]4(C)[C@@H](C=O)[C@H](C(C)=O)[C@@H](OC(C)=O)C[C@H]4[C@]3(C)CC[C@@H]12 | Active | 0.88 µg/mL (≈ 1.7 µM) | 0.91 µg/mL (≈ 1.76 µM) |  |  | 
4 | CC[C@@]1(C)CCC[C@]2(C)[C@H]3C[C@H](OC(C)=O)[C@]4(C)[C@@H](C=O)[C@H](C(C)=O)[C@@H](OC(=O)C[C@@H](C)O)C[C@H]4[C@]3(C)CC[C@@H]12 | Active | 0.66 µg/mL (≈ 1.18 µM) | 0.23 µg/mL (≈ 0.41 µM) |  |  | Active
5 | CCC(CC(=O)O[C@H]1C[C@@H]2[C@@]3(C)CCC[C@](C)(CC)[C@@H]3CC[C@@]2(C)[C@@H]2CC=C(C(C)=O)[C@H](C=O)[C@@]12C)OC(C)=O (stereo partly drawn) | Active | 0.25 µg/mL (≈ 0.449 µM) | < 0.12 µg/mL |  |  | 
6 | CCC(O)CC(=O)O[C@H]1C[C@H]2[C@]3(C)CC[C@H]4[C@@](C)(CC)CCC[C@]4(C)[C@H]3C[C@H](OC(C)=O)[C@]2(C)[C@@H](C=O)[C@@H]1C(C)=O (stereo partly drawn) |  | 0.5 µg/mL (≈ 0.87 µM) | 0.5 µg/mL (≈ 0.87 µM) | Active | Active | 
7 | CC[C@@]1(C)CCC[C@]2(C)[C@H]3C[C@H](OC(C)=O)[C@]4(C)[C@@H](C=O)[C@H](C(C)=O)[C@@H](O)C[C@H]4[C@]3(C)CC[C@@H]12 |  | 0.1 µg/mL (≈ 0.211 µM) | 0.1 µg/mL (≈ 0.211 µM) | Active | Active | 
8 | CCC(=O)O[C@H]1C[C@H]2[C@]3(C)CC[C@H]4[C@@](C)(CC)CCC[C@]4(C)[C@H]3C[C@H](OC(C)=O)[C@]2(C)[C@@H](C=O)[C@@H]1C(C)=O | Active | 0.67 µg/mL (≈ 1.26 µM) | 0.67 µg/mL (≈ 1.26 µM) |  |  | 
